{
  "source": "ChEMBL document CHEMBL1127591",
  "about": "“Novel prodrugs of alkylating agents derived from 2-fluoro- and 3-fluorobenzoic acids for antibody-directed enzyme prodrug therapy” (J Med Chem, 1994)",
  "key": {"[1]": {"test": "Chemical half-life in percholate at 37 degree was determined", "type": "ADME", "details": "perchlorate solution", "in_short": "(§1)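 Sodium perchlorate (0.1 M) at 37 °C. Hydrolysis was followed to effective completion by titrating the released acid with 0.01 M NaOH under N2 on an automatic titrator held at pH 7.4. Each compound was run at least twice, and t1/2 is the mean of all determinations.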"}, "LS174T [2]": {"system": "LS174T", "test": "Compound was evaluated for its cytotoxicity without carboxypeptidase G2 in the colorectal cell line LS174T for 1 hour", "type": "functional, cell-based", "details": "Homo sapiens", "in_short": "(§2)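 LS174T cells (2.5 × 10³/well) in DMEM + 10% FCS, 5% CO2, 37 °C. Exposed once for 1 h to six concentrations (1–800 μM), with or without CPG2 (6 units/mL final). Compounds and enzyme were freshly prepared. Cells washed three times, regrown 6 days, then fixed and stained. Viable-cell protein read by sulforhodamine B against untreated controls. Octuplicate wells.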"}, "[3]": {"test": "Kinetics of potential prodrugs as substrates for carboxypeptidase G2 was determined and reported as first order constant", "type": "ADME", "in_short": "(§3)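 CPG2 cleavage of the benzoylglutamate amide bond in 100 mM Tris/HCl pH 7.3 with 260 μM ZnCl2 at 37 °C in a thermostated spectrophotometer. Absorbance fall was read at the wavelength of maximal prodrug–parent difference, chosen from 240–400 nm scans. Substrate 0.1–100 μM, CPG2 (0.01–1.0 unit) held constant per run. Michaelis–Menten fit. Duplicates.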"}, "[4]": {"test": "Kinetics of potential prodrugs as substrates for carboxypeptidase G2 was determined and reported as apparent second order constant", "type": "ADME", "in_short": "as §3"}, "LS174T [5]": {"system": "LS174T", "test": "Compound was evaluated for its cytotoxicity with carboxypeptidase G2 in the colorectal cell line LS174T for 1 hour", "type": "functional, cell-based", "details": "Homo sapiens", "in_short": "as §2"}, "[6]": {"test": "Kinetics of potential prodrugs as substrates for carboxypeptidase G2 was determined and reported as Michaelis-Menten constant", "type": "ADME", "in_short": "as §3"}, "[7]": {"test": "Chemical half-life in percholate at 37 degree Centigrade", "type": "ADME", "details": "perchlorate solution", "in_short": "as §1"}},
  "data": [
    {"smiles": "CS(=O)(=O)OCCN(CCCl)c1ccc(C(=O)O)cc1F", "values": [
      {"measurement": "half-life", "setting": "[1]", "value": 0.04, "unit": "h"},
      {"measurement": "IC50", "setting": "LS174T [2]", "value": 280, "unit": "µM"}
    ]},
    {"smiles": "O=C(O)CC[C@H](NC(=O)c1ccc(N(CCCl)CCCl)cc1)C(=O)O", "values": [
      {"measurement": "half-life", "setting": "[1]", "value": 19.3, "unit": "h"}
    ]},
    {"smiles": "CS(=O)(=O)OCCN(CCCl)c1ccc(C(=O)N[C@@H](CCC(=O)O)C(=O)O)cc1", "values": [
      {"measurement": "half-life", "setting": "[1]", "value": 16.4, "unit": "h"},
      {"measurement": "k cat", "setting": "[3]", "value": 583, "unit": "s⁻¹"},
      {"measurement": "k cat/Km", "setting": "[4]", "value": "1.71e+08", "unit": "M⁻¹ s⁻¹"},
      {"measurement": "IC50", "setting": "LS174T [5]", "value": 200, "unit": "µM"},
      {"measurement": "Km", "setting": "[6]", "value": 3.4, "unit": "µM"}
    ]},
    {"smiles": "CS(=O)(=O)OCCN(CCOS(C)(=O)=O)c1ccc(C(=O)N[C@@H](CCC(=O)O)C(=O)O)cc1", "values": [
      {"measurement": "half-life", "setting": "[7]", "value": 0.7, "unit": "h"}
    ]},
    {"smiles": "CS(=O)(=O)OCCN(CCOS(C)(=O)=O)c1ccc(C(=O)O)cc1F", "values": [
      {"measurement": "half-life", "setting": "[1]", "value": 0.0317, "unit": "h"},
      {"measurement": "IC50", "setting": "LS174T [2]", "value": 480, "unit": "µM"}
    ]},
    {"smiles": "CS(=O)(=O)OCCN(CCOS(C)(=O)=O)c1ccc(C(=O)N[C@@H](CCC(=O)O)C(=O)O)cc1F", "values": [
      {"measurement": "half-life", "setting": "[1]", "value": 0.15, "unit": "h"},
      {"measurement": "k cat", "setting": "[3]", "value": 565, "unit": "s⁻¹"},
      {"measurement": "k cat/Km", "setting": "[4]", "value": "3.3e+07", "unit": "M⁻¹ s⁻¹"},
      {"measurement": "Km", "setting": "[6]", "value": 17, "unit": "µM"}
    ]},
    {"smiles": "CS(=O)(=O)OCCN(CCCl)c1ccc(C(=O)N[C@@H](CCC(=O)O)C(=O)O)c(F)c1", "values": [
      {"measurement": "k cat", "setting": "[3]", "value": 213, "unit": "s⁻¹"},
      {"measurement": "k cat/Km", "setting": "[4]", "value": "1.9e+07", "unit": "M⁻¹ s⁻¹"},
      {"measurement": "Km", "setting": "[6]", "value": 11, "unit": "µM"}
    ]},
    {"smiles": "CS(=O)(=O)OCCN(CCCl)c1ccc(C(=O)N[C@@H](CCC(=O)O)C(=O)O)cc1F", "values": [
      {"measurement": "half-life", "setting": "[1]", "value": 2.03, "unit": "h"},
      {"measurement": "k cat", "setting": "[3]", "value": 614, "unit": "s⁻¹"},
      {"measurement": "k cat/Km", "setting": "[4]", "value": "1.02e+08", "unit": "M⁻¹ s⁻¹"},
      {"measurement": "Km", "setting": "[6]", "value": 6, "unit": "µM"}
    ]},
    {"smiles": "O=C(O)CC[C@H](NC(=O)c1ccc(N(CCCl)CCCl)cc1F)C(=O)O", "values": [
      {"measurement": "k cat", "setting": "[3]", "value": 462, "unit": "s⁻¹"},
      {"measurement": "k cat/Km", "setting": "[4]", "value": "3.1e+07", "unit": "M⁻¹ s⁻¹"},
      {"measurement": "IC50", "setting": "LS174T [5]", "value": "> 800", "unit": "µM"},
      {"measurement": "IC50", "setting": "LS174T [2]", "value": "> 800", "unit": "µM"},
      {"measurement": "Km", "setting": "[6]", "value": 15, "unit": "µM"}
    ]},
    {"smiles": "CS(=O)(=O)OCCN(CCCl)c1ccc(C(=O)O)c(F)c1", "values": [
      {"measurement": "half-life", "setting": "[1]", "value": 3.2, "unit": "h"},
      {"measurement": "IC50", "setting": "LS174T [2]", "value": "> 800", "unit": "µM"}
    ]},
    {"smiles": "CS(=O)(=O)OCCN(CCCl)c1ccc(C(=O)O)cc1", "values": [
      {"measurement": "half-life", "setting": "[1]", "value": 0.967, "unit": "h"},
      {"measurement": "IC50", "setting": "LS174T [2]", "value": 185, "unit": "µM"}
    ]},
    {"smiles": "O=C(O)CC[C@H](NC(=O)c1ccc(N(CCCl)CCCl)c(F)c1)C(=O)O", "values": [
      {"measurement": "half-life", "setting": "[1]", "value": 2.45, "unit": "h"},
      {"measurement": "k cat", "setting": "[3]", "value": 1028, "unit": "s⁻¹"},
      {"measurement": "k cat/Km", "setting": "[4]", "value": "1.03e+08", "unit": "M⁻¹ s⁻¹"},
      {"measurement": "IC50", "setting": "LS174T [5]", "value": 390, "unit": "µM"},
      {"measurement": "IC50", "setting": "LS174T [2]", "value": "> 800", "unit": "µM"},
      {"measurement": "Km", "setting": "[6]", "value": 10, "unit": "µM"}
    ]}
  ]
}
